Source: ChEMBL document CHEMBL2157993, “Urea-based inhibitors of Trypanosoma brucei methionyl-tRNA synthetase: selectivity and in vivo characterization” (J Med Chem, 2012)
The source made the active and inactive calls. The rule behind the calls is not given here.

How the values were obtained:
Trypanosoma brucei [1] = test: Binding affinity to Trypanosoma brucei MetRS at 100 uM by thermal shift assay
Procedure, shortened: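 Thermal shift (ΔTm) read-out with T. brucei MetRS at 0.4 mg/ml and 5% DMSO; otherwise per an earlier protocol. The test agent was at the single concentration in the curator's line. Repeated three times independently.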

[2] = Inhibition of Trypanosoma brucei MetRS aminoacylation activity assessed as reduction in [3H]methionine incorporation into Escherichia coli tRNA pre-incubated for 15 mins before tRNA addition and measured after 120 mins by scintillation counting
Procedure, shortened: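 Recombinant enzyme at 10 nM, preincubated 15 min with 12-point two-fold inhibitor dilutions in 25 mM HEPES pH 7.9, 10 mM MgCl2, 50 mM KCl, spermine, BSA, DTT, 1% DMSO and pyrophosphatase. Reaction started with 400 μg/mL E. coli tRNA, 0.1 mM ATP and 250 nM [3H]methionine, run 120 min at room temperature. TCA-precipitated and filtered for scintillation counting. Quadruplicate, with IC50 by sigmoidal fit.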

[3] = test system: Trypanosoma brucei brucei; test: Growth inhibition of Trypanosoma brucei brucei 427 blood stream forms after 48 hrs by alamar blue assay; type: functional, organism-based; details: Trypanosoma brucei, 427, 48 h
Procedure, shortened: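 Strain 427 bloodstream forms cultured in HMI-9 with 10% FBS at 37°C, 5% CO2. Triplicate wells seeded at 5×10^4 trypomastigotes with serial compound dilutions from 20 mM DMSO stocks. AlamarBlue read-out at 48 h, with pentamidine as the positive control.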

[4] = Selectivity ratio of IC50 for human MetRS to IC50 for Trypanosoma brucei MetRS
Procedure, shortened: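 Ratio of the human mitochondrial MetRS IC50 to the T. brucei MetRS IC50, each from a [3H]methionine aminoacylation assay.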

HepG2 = test: Cytotoxicity against human HepG2 cells incubated for 48 hrs by alamar blue assay; type: cell-based; details: HepG2, 48 h
Procedure, shortened: (§1)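 […] cells in RPMI or HepG2 cells in DMEM/F-12, each with 10% serum, seeded at 5×10^3 per well. Exposed to serial compound dilutions for 48 h.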

Trypanosoma brucei [5] = test: Inhibition of protein synthesis in Trypanosoma brucei assessed as reduction in [3H]L-histidine incorporation into proteins incubated for 4 hrs by scintillation counting; type: functional, organism-based
[6] = test system: Trypanosoma brucei rhodesiense; test: Antiparasitic activity against Trypanosoma brucei rhodesiense STIB900 infected in Swiss Webster mouse assessed as reduction in parasitemia at 50 mg/kg, po dosed 24 hrs post infection every 12 hrs for 4 days measured 96 hrs post infection by microscopy; type: functional; parameters: scale not given: the % may be the effect or the level left
Procedure, shortened: (§2)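 Female Swiss Webster (CFW) mice, 6-8 weeks old, five per group. Each infected IP at time 0 with 1×10^4 bloodstream-form STIB900 in 0.2 ml. Compound in 5% DMSO, 3% EtOH, 7% Tween 80 in saline, given by oral gavage (0.2 mL). Vehicle-only group dosed alongside. Parasitemia read daily by wet-mount microscopy of tail blood. Unpaired t-tests per day.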

[7] = test system: Trypanosoma brucei rhodesiense; test: Antiparasitic activity against Trypanosoma brucei rhodesiense STIB900 infected in Swiss Webster mouse assessed as reduction in parasitemia at 50 mg/kg, po dosed 24 hrs post infection every 12 hrs for 4 days measured 120 hrs post infection by microscopy; type: functional, organism-based; parameters: dose 50 mg/kg
Mus musculus [8] = test: (§3) Half life in mouse at 50 mg/kg, po administered as single dose measured over 6 hrs by MS/MS method; type: ADME, organism-based; parameters: dose 50 mg/kg, route oral; details: in vivo, 6 h
Procedure, shortened: (§4)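 Mice, three per group, given one oral dose of 50 mg/kg in 5% DMSO, 3% EtOH, 7% Tween 80 in saline. Tail-snip blood taken at 0.5, 1, 2, 3, 4 and 6 h. Plasma extracted with acetonitrile and quantified by LC-MS/MS.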

[9] = Selectivity index, ratio of EC50 for human HepG2 cells to EC50 for Trypanosoma brucei brucei 427; type: toxicity, cell-based; details: read-out: Ratio EC50
[10] = target: ATP-dependent translocase ABCB1 (Homo sapiens, UniProt P08183); test: Binding affinity to MDR1 expressed in MDCK2 cells assessed as absorptive quotient at 3 uM in absence of 2 uM by mass spectroscopy; type: ADME, cell-based; details: dog, mdck-ii
Procedure, shortened: (§5)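 Monolayers preincubated about 30 min with or without 2 μM elacridar, then given compound at 3 μM final (apical). After 60 min shaking, both chambers were sampled for MS. Integrity checked by Lucifer Yellow and TEER. Triplicate. Papp(A-B) and AQ calculated.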

[11] = Permeability across MDCK2-MDR1 cells expressing MDR1 at 3 uM in absence of 2 uM P-gp inhibitor Elacridal by mass spectroscopy; type: ADME, cell-based, Canis lupus familiaris; details: dog, mdck-ii
Procedure, shortened: as §5, with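 “MDR1-MDCKII cells seeded on Transwell inserts and assayed 3 days later at 37°C in HBSS with glucose and HEPES. Monolayers” for “Monolayers”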

[12] = Selectivity index, ratio of EC50 for human CRL8155 cells to EC50 for Trypanosoma brucei brucei 427; type: toxicity; details: read-out: Ratio EC50
[13] = test system: Trypanosoma brucei rhodesiense; test: Antiparasitic activity against Trypanosoma brucei rhodesiense STIB900 infected in Swiss Webster mouse assessed as reduction in parasitemia at 50 mg/kg, po dosed 24 hrs post infection every 12 hrs for 4 days measured 72 hrs post infection by microscopy; type: functional; parameters: scale not given: the % may be the effect or the level left; procedure, shortened: as §2
Mus musculus [14] = test: (§6) AUC in mouse at 50 mg/kg, po administered as single dose measured over 6 hrs by MS/MS method; type: ADME, organism-based, Plasma; parameters: time < 6 hr, dose 50 mg/kg, route oral; details: in vivo, 6 h; procedure, shortened: as §4
Mus musculus [15] = test: (§7) Cmax in mouse at 50 mg/kg, po administered as single dose measured over 6 hrs by MS/MS method; type: ADME, organism-based; parameters: dose 50 mg/kg, route oral; details: in vivo, 6 h; procedure, shortened: as §4
[16] = Tmax in mouse at 50 mg/kg, po administered as single dose measured over 6 hrs by MS/MS method; type: ADME, organism-based; parameters: dose 50 mg/kg, route oral; details: in vivo; procedure, shortened: as §4
[17] = test system: Trypanosoma brucei rhodesiense; test: Antiparasitic activity against Trypanosoma brucei rhodesiense STIB900 blood stream forms incubated for 48 hrs by alamar blue assay; type: functional, organism-based; details: STIB900, 48 h
[18] = test system: Trypanosoma brucei rhodesiense; test: Antiparasitic activity against Trypanosoma brucei rhodesiense STIB900 infected in Swiss Webster mouse assessed as reduction in parasitemia at 50 mg/kg, po dosed 24 hrs post infection every 12 hrs for 4 days measured 48 hrs post infection by microscopy; type: functional; parameters: scale not given: the % may be the effect or the level left; procedure, shortened: as §2
Mus musculus [19] = test: Time duration for plasma concentration staying above IC50 in Trypanosoma brucei rhodesiense STIB900 infected Swiss Webster mouse at 50 mg/kg, po dosed 24 hrs post infection every 12 hrs for 4 days
Mus musculus [20] = test: Toxicity in Trypanosoma brucei rhodesiense STIB900 infected Swiss Webster mouse at 50 mg/kg, po dosed 24 hrs post infection every 12 hrs for 4 days; type: organism-based; parameters: dose 50 mg/kg, route oral; details: in vivo
[21] = Drug level in Swiss Webster mouse brain at 5 mg/kg, ip after 60 mins by MS/MS method; type: ADME, organism-based; parameters: dose 5 mg/kg, route intraperitoneal; details: read-out: Drug uptake
Procedure, shortened: (§8)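 Female Swiss Webster mice, 6-8 weeks old, three per compound, given 5 mg/kg IP in 5% DMSO/3% EtOH/7% Tween 80 saline. Killed at 1 h. Plasma and homogenised brain extracted with acetonitrile containing an extraction standard, with spiked blank brains used for standardisation. Quantified by LC-MS/MS.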

[22] = Cytotoxicity against human CRL8155 cells incubated for 48 hrs by alamar blue assay; type: cell-based; details: CRL8155, 48 h; procedure, shortened: as §1
[23] = as §3; type: ADME, organism-based; parameters: dose 50 mg/kg, route oral; details: in vivo; procedure, shortened: as §4
[24] = as §6; type: ADME, organism-based, Plasma; parameters: time < 6 hr, dose 50 mg/kg, route oral; details: plasma; procedure, shortened: as §4
[25] = as §7; type: ADME, organism-based; parameters: dose 50 mg/kg, route oral; details: in vivo; procedure, shortened: as §4
[26] = Plasma concentration in Swiss Webster mouse at 5 mg/kg, ip after 60 mins by MS/MS method; type: ADME, organism-based; parameters: dose 5 mg/kg, route intraperitoneal; procedure, shortened: as §8

Sequence of ATP-dependent translocase ABCB1 (P08183 whole entry): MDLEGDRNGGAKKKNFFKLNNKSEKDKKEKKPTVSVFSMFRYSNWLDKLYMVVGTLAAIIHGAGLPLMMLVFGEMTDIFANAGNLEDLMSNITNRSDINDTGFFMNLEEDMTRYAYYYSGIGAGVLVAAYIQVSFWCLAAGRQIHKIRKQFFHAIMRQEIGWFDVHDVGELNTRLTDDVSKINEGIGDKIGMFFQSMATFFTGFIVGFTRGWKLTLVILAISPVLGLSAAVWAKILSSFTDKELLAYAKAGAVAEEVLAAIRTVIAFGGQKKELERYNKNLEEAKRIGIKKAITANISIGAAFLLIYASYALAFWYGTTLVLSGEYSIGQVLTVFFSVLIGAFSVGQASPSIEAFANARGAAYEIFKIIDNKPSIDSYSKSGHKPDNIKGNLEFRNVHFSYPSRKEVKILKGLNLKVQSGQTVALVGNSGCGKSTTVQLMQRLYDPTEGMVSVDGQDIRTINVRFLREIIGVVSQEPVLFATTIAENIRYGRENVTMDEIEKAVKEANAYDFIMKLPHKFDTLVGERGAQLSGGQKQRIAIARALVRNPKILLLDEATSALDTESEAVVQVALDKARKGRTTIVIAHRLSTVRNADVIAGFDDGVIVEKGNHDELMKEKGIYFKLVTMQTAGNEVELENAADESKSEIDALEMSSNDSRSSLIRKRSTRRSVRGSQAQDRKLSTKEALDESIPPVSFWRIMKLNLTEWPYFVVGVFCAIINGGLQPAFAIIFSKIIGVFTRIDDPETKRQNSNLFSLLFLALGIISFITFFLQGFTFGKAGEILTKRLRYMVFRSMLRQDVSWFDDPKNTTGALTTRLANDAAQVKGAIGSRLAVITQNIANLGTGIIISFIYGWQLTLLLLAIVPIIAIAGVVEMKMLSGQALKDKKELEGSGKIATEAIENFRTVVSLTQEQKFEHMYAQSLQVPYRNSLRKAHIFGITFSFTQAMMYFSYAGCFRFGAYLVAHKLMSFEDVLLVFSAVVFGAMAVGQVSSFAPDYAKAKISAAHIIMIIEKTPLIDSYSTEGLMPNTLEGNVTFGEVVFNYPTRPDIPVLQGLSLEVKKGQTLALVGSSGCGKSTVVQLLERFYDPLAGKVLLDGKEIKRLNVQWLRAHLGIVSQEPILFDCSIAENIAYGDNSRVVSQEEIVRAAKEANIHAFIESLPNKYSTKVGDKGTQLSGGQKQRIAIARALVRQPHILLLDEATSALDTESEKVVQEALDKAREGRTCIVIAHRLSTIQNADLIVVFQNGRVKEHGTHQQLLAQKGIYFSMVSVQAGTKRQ

For `O=C(NCCCNCc1cccc(Cl)c1)Nc1ccccc1`, the ΔTm (Trypanosoma brucei [1]) was 5.5 °C.

Molecule `Nc1cccc(NC(=O)NCCCNCc2cc(Cl)cc(Cl)c2)c1` has a ΔTm (Trypanosoma brucei [1]) of 4.3 °C.

With `COc1cccc(CNCCCNC(=O)Nc2ccccc2)c1` the ΔTm (Trypanosoma brucei [1]) was 4.7 °C.

`O=C(NCCCNCc1ccccc1)Nc1ccccc1` gave a ΔTm (Trypanosoma brucei [1]) of 1.3 °C.

With `O=C(NCCCNCc1cc(Cl)cc(Cl)c1)Nc1ccccc1F` the ΔTm (Trypanosoma brucei [1]) was 7.3 °C.

For `O=C(NCCCNCc1cc(Cl)cc(Cl)c1)Nc1cccs1`, the ΔTm (Trypanosoma brucei [1]) was 7.6 °C, the IC50 [2] was 64 nM and the EC50 [3] was 350 nM. For the same molecule, the Ratio IC50 [4] was 48 and the EC50 (HepG2) was 14500 nM.

`COc1ccccc1CNCCCNC(=O)Nc1ccccc1` gave a ΔTm (Trypanosoma brucei [1]) of 1.1 °C.

In the case of `NCCCC(N)(C(=O)O)C(F)F` (stereo not given), the inhibition (Trypanosoma brucei [5]) is reported as “inactive”.

In the case of `O=C(NCCCNCc1cc(Cl)cc(Cl)c1)Nc1ccsc1`, the ΔTm (Trypanosoma brucei [1]) is reported as 8.3 °C, the Activity [6] is reported as 63% and the IC50 [2] is reported as 28 nM. The Activity [7] was “inactive”, the inhibition (Trypanosoma brucei [5]) was “Dose-dependent effect” and the t1/2 (Mus musculus [8]) was 63 min. It also gave a selectivity ratio [9] of 59, an AQ [10] of 0.42 and a Papp [11] of 17.2 ×10⁻⁶ cm/s. The EC50 [3] was 220 nM, the selectivity ratio [12] was 55 and the Activity [13] was 80%. For the same molecule, the Ratio IC50 [4] was 155, the AUC (Mus musculus [14]) was 464 µM·min and the Cmax (Mus musculus [15]) was 3700 nM. It also gave a Tmax [16] of 30 min, an EC50 [17] of 420 nM and an Activity [18] of 94%. For the same molecule, the EC50 (HepG2) was 13000 nM, the Time (Mus musculus [19]) was <6 h and the Activity (Mus musculus [20]) was “Non-toxic”.

With `Oc1cc(NCCCNCc2cc(Cl)cc(Cl)c2)nc2ccccc12` the concentration at 1 h [21] was < 3 nM, the inhibition (Trypanosoma brucei [5]) was “Dose-dependent effect” and the selectivity ratio [9] was 27. It also gave an AQ [10] of 0.36, a Papp [11] of 2.9 ×10⁻⁶ cm/s and a selectivity ratio [12] of 27.

`COc1cc(Cl)cc(CNCCCNC(=O)Nc2ccsc2)c1` gave a ΔTm (Trypanosoma brucei [1]) of 7.9 °C, an EC50 [22] of 22000 nM and an IC50 [2] of 19 nM. It also gave a half-life [23] of 82 min, a selectivity ratio [9] of 147 and an AQ [10] of 0.53. For the same molecule, the Papp [11] was 9.7 ×10⁻⁶ cm/s, the EC50 [3] was 150 nM and the selectivity ratio [12] was 147. The Ratio IC50 [4] was 347, the AUC at 6 h [24] was 2.68 µM·h and the Cmax [25] was 1290 nM. For the same molecule, the Tmax [16] was 30 min.

`O=C(NCCCNCc1cc(Cl)cc(Cl)c1Cl)Nc1ccccc1` showed a ΔTm (Trypanosoma brucei [1]) of 6.4 °C.

`O=C(NCCCNCc1cc(Cl)cc(Cl)c1)Nc1ccc(O)cc1` gave a ΔTm (Trypanosoma brucei [1]) of 5.8 °C.

`O=C(NCCCNCc1cc(Cl)cc(Cl)c1)Nc1ccccc1` gave a ΔTm (Trypanosoma brucei [1]) of 7.8 °C, a concentration at 1 h [21] of 1800 nM and an IC50 [2] of 57 nM. It also gave a half-life [23] of 65 min, an AQ [10] of 0.21 and a Papp [11] of 35.6 ×10⁻⁶ cm/s. The EC50 [3] was 415 nM, the AUC at 6 h [24] was 2.53 µM·h and the Cmax [25] was 1350 nM. For the same molecule, the Tmax [16] was 30 min, the concentration at 1 h [26] was 120 nM and the EC50 (HepG2) was 20000 nM.

`O=C(NCCCNCc1cc(Cl)cc(Cl)c1)Nc1cccc(O)c1` showed a ΔTm (Trypanosoma brucei [1]) of 7.7 °C, an EC50 [22] of 12000 nM and an IC50 [2] of 29 nM. For the same molecule, the AQ [10] was 0.62, the Papp [11] was 2.9 ×10⁻⁶ cm/s and the EC50 [3] was 170 nM. For the same molecule, the Ratio IC50 [4] was 187.

In the case of `O=C(NCCCNCc1cc(Cl)cc(Cl)c1)Nc1ccncc1`, the ΔTm (Trypanosoma brucei [1]) is reported as 3.1 °C.

With `CCOc1ccc(CNCCCNC(=O)Nc2ccccc2)cc1` the ΔTm (Trypanosoma brucei [1]) was 0.5 °C.
